Test results: paper PMC11539005 (RSC Advances, 2024)
Values joined by “and” are separate entries in the source; they are usually repeats but may differ in a detail not shown here. Equal values may be shown once. Blank lines part the entries; values can stand above or below the compound they belong to.

Key:
MCF-7 = assay: MTT anti-proliferative assay on MCF-7; format: cell-based; settings: Homo sapiens, MCF7, read-out: MCF-7 (IC50)
Summary of the method: (§1)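 Human MCF-7 and HepG2 cancer cell lines exposed to test compounds. Anti-proliferative IC50 given in μM. Each reported value is the mean of IC50 values from three separate experiments.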

HepG2 = assay: MTT anti-proliferative assay on HepG2; format: cell-based; settings: Homo sapiens, HepG2, read-out: HepG2 (IC50)
Summary of the method: as §1

WI-38 = assay: Safety assay: cytotoxicity against normal human lung cells; format: cell-based
Summary of the method: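 Normal human lung WI-38 cells exposed to test compound for in vitro cytotoxicity. IC50 in μM is the mean of IC50 values from three separate experiments. Selectivity index = IC50 in WI-38 / IC50 in MCF-7 or HepG2 cancer cells.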

VEGFR-2 = VEGFR-2 (Homo sapiens, UniProt P35968); assay: biochemical
Chain of VEGFR-2 (P35968 20-1356): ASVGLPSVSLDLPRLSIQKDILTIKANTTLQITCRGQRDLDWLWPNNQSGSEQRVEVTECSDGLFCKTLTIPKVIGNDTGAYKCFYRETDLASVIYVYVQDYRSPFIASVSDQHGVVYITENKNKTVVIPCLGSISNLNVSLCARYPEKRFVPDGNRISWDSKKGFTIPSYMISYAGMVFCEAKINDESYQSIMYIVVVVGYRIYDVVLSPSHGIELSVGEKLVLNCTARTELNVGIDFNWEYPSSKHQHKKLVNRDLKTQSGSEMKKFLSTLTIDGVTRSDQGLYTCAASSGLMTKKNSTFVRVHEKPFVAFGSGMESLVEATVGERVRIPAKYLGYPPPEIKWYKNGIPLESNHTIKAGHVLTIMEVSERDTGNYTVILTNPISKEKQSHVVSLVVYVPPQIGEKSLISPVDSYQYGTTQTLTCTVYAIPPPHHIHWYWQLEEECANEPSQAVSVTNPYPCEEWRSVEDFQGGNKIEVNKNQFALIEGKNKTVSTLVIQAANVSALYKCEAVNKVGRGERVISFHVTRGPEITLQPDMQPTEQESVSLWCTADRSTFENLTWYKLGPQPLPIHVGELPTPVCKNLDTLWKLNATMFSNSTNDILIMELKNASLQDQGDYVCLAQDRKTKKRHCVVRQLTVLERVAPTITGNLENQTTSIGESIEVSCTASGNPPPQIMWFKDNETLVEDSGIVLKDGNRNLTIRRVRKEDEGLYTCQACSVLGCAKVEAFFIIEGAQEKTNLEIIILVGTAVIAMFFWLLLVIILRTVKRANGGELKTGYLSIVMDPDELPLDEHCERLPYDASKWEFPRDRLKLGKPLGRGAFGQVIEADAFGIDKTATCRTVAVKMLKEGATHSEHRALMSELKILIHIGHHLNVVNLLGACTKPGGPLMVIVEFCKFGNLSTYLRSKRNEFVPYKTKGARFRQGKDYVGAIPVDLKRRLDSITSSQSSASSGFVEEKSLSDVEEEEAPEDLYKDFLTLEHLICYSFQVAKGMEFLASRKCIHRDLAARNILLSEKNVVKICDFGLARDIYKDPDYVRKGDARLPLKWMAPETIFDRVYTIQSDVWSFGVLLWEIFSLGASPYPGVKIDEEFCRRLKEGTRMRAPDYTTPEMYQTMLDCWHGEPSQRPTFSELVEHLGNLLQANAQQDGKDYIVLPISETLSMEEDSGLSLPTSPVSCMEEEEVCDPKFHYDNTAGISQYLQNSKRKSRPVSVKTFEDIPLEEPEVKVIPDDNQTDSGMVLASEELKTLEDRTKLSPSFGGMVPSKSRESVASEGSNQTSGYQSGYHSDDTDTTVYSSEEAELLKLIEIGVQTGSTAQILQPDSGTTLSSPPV

CDK8 = CDK8 (Homo sapiens, UniProt P49336); assay: Kinase profiling test, CDK8; format: biochemical; settings: CDK8 IC50 (mean ± SD)
Chain of CDK8 (P49336 whole entry): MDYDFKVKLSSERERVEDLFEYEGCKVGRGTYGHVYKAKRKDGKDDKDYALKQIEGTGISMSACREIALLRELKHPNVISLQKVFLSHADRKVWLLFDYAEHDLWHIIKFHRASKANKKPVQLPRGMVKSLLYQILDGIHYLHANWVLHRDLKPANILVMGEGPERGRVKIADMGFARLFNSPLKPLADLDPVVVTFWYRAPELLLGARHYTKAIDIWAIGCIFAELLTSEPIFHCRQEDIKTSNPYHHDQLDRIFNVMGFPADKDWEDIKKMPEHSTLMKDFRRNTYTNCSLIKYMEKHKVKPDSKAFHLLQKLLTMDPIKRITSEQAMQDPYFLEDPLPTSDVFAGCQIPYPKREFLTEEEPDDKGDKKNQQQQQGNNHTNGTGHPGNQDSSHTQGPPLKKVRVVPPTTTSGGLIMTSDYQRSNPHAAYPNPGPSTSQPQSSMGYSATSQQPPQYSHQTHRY
Chain of CDK8 (P24863 whole entry partner): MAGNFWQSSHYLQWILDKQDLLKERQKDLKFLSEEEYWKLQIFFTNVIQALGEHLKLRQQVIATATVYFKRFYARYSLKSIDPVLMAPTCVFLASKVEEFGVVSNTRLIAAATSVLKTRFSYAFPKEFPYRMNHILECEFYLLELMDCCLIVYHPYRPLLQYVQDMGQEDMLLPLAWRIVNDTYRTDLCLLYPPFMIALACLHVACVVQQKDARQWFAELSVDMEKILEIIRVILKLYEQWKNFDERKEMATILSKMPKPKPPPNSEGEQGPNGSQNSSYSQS

PIK3α = PIK3α (Homo sapiens, UniProt P42336); assay: Kinase profiling test, PIK3α; format: biochemical
Chain of PIK3α (P42336 whole entry): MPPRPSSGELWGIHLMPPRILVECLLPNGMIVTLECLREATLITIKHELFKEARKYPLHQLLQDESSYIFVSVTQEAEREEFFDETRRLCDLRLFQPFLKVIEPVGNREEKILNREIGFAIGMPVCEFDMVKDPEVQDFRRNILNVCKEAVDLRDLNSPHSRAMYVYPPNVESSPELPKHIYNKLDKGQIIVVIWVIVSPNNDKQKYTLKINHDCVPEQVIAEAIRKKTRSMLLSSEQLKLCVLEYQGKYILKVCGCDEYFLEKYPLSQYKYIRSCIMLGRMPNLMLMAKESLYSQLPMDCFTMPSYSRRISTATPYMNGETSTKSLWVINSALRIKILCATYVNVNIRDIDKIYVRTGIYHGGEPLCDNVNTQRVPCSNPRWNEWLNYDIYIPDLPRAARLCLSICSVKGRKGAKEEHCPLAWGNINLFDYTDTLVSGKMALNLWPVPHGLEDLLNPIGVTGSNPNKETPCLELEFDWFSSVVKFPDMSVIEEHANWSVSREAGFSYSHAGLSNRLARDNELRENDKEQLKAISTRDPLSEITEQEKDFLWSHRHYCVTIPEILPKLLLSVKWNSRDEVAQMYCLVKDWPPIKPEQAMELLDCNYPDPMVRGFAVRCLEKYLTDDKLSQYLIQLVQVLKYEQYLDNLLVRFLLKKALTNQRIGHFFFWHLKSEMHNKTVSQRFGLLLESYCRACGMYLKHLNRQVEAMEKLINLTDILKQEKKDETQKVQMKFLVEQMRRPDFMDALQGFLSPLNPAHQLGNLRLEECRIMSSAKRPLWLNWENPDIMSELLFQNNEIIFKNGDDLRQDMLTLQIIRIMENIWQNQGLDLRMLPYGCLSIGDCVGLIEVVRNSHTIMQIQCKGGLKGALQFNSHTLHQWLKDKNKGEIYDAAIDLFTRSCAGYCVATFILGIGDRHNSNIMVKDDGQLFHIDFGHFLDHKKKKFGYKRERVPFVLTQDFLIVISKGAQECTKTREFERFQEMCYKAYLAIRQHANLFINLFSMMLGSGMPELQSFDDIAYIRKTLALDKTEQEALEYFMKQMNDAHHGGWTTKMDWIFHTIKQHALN
Chain of PIK3α (P27986 whole entry partner): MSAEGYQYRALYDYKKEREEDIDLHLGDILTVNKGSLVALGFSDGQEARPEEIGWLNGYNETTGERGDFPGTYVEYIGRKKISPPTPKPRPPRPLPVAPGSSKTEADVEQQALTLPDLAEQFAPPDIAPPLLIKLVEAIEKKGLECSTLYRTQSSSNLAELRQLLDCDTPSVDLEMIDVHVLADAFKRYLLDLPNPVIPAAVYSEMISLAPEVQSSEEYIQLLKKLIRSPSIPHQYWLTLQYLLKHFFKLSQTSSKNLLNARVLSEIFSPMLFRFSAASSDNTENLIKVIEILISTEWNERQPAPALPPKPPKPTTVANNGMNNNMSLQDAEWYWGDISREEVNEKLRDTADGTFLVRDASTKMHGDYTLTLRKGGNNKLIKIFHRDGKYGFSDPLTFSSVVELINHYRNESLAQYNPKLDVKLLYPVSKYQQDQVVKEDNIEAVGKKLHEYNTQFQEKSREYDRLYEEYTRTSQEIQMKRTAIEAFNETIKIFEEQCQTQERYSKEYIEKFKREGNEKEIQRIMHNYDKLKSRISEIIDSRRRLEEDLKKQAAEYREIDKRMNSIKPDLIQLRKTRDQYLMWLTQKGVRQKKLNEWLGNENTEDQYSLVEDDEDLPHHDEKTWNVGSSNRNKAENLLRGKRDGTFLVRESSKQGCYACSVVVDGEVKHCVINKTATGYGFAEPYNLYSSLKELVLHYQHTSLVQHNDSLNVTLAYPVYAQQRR

BRAF = BRAF (Homo sapiens, UniProt P15056); assay: Kinase profiling test, BRAF; format: biochemical
EGFR = EGFR (Homo sapiens, UniProt P00533); assay: Kinase profiling test, EGFR; format: biochemical
Chain of EGFR (P00533 25-1210): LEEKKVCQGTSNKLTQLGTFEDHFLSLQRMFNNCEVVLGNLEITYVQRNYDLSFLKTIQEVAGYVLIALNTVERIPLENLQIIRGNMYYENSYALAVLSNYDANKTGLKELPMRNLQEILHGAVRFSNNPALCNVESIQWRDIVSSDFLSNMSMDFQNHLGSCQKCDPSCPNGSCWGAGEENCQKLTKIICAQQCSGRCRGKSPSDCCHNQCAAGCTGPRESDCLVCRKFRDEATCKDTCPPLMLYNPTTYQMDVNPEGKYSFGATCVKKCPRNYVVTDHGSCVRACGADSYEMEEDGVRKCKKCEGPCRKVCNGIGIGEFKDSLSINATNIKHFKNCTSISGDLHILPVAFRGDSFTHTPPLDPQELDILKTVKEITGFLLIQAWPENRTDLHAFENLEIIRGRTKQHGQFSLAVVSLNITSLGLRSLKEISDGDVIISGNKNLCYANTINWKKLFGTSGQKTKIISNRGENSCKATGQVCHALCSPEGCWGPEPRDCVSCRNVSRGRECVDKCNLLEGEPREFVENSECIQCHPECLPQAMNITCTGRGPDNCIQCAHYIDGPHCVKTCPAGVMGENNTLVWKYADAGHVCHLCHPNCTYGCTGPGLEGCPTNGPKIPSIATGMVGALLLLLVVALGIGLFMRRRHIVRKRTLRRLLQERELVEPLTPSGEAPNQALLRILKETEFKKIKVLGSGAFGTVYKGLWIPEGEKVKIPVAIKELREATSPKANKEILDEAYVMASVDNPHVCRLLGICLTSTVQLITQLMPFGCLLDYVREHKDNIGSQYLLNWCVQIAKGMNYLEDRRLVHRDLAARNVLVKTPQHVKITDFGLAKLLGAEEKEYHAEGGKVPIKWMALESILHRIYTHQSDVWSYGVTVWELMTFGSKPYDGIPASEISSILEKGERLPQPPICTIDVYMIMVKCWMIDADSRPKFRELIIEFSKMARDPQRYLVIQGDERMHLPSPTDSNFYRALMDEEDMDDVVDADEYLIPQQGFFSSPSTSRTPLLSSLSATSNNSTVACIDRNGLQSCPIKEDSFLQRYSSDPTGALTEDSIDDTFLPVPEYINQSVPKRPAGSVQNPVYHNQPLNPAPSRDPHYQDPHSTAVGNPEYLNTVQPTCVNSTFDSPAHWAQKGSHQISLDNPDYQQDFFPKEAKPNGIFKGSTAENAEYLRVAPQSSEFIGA

MCF-7 cells [1] = assay: Cell cycle analysis by flow cytometry; format: cell-based; settings: MCF-7, 0.06 µM, 72 h
MCF-7 cells [2] = assay: Apoptosis assay; format: cell-based; settings: MCF-7, 0.06 µM, 72 h
caspase-8 = assay: RT-PCR caspase-8 expression in MCF-7 cells; format: cell-based; settings: MCF-7, 0.06 µM; control 1
caspase-9 = assay: RT-PCR caspase-9 expression in MCF-7 cells; format: cell-based; settings: MCF-7, 0.06 µM; control 1

IC50 (MCF-7): 1250 ± 20 nM
IC50 (HepG2): 9920 ± 220 nM
Compound: CC(=O)Nc1ccc(/C(C)=N/N=c2\sc(C(C)=O)nn2-c2ccc(C)cc2)cc1 [Compound 16, N-(4-((E)-1-(((Z)-5-Acetyl-3-(p-tolyl)-1,3,4-thiadiazol-2(3H)-ylidene)hydrazono)ethyl)phenyl) acetamide]

IC50 (MCF-7): 60 ± 10 nM
IC50 (HepG2): 130 ± 10 nM
Compound: CC(=O)c1nn(-c2ccccc2Cl)/c(=N/N=C(\C)c2ccc(NC(=O)c3ccccc3)cc2)s1 [Compound 20a, N-(4-((E)-1-(((Z)-5-Acetyl-3-(2-chlorophenyl)-1,3,4-thiadiazol-2(3H)-ylidene)hydrazono)ethyl)phenyl)benzamide]

Compound: CC(=O)c1nn(-c2ccc(C)cc2)/c(=N/N=C(\C)c2ccc(NC(=O)c3ccccc3)cc2)s1 [Compound 20b, N-(4-((E)-1-(((Z)-5-Acetyl-3-(p-tolyl)-1,3,4-thiadiazol-2(3H)-ylidene)hydrazono)ethyl)phenyl) benzamide]
IC50 (MCF-7): 50 ± 10 nM
IC50 (HepG2): 140 ± 10 nM
IC50 (WI-38; Homo sapiens, WI-38, read-out: WI-38 IC50): 190 ± 10 nM
Selectivity index HepG2 (WI-38; SI = IC50 in normal cells (WI-38)/IC50 in HepG2): 1.4
Selectivity index MCF-7 (WI-38; SI = IC50 in normal cells (WI-38)/IC50 in MCF-7): 3.8
IC50 (VEGFR-2; VEGFR-2 IC50, mean of three experiments): 51.1 nM and 51 nM
IC50 (VEGFR-2; VEGFR-2 inhibition): 24 nM
IC50 (CDK8): 266 ± 58 nM
IC50 (PIK3α): 2140 ± 95 nM
IC50 (BRAF): 5840 ± 250 nM
IC50 (EGFR): 1430 ± 85 nM
Cell cycle distribution % G2/M (MCF-7 cells [1]; control 13.72): 11.99%
Cell cycle distribution % S (MCF-7 cells [1]; control 23.91): 18.76%
Cell cycle distribution % G0-G1 (MCF-7 cells [1]; control 62.37): 69.25%
Late apoptosis (MCF-7 cells [2]; control 0.24): 15.99%
Early apoptosis (MCF-7 cells [2]; control 0.61): 18.48%
Necrosis (MCF-7 cells [2]; control 1.43): 4.14%
Total apoptosis (MCF-7 cells [2]; untreated 0.85): 34.47%
Caspase-8 RT-PCR (fold change) (caspase-8): 3.42 fold change and 3.4176 fold change
Caspase-9 RT-PCR (fold change) (caspase-9): 5.44 fold change and 5.4353 fold change

IC50 (MCF-7): 190 ± 10 nM
IC50 (HepG2): 150 ± 10 nM
Compound: CCOC(=O)c1nn(-c2cccc(Cl)c2)/c(=N/N=C(\C)c2ccc(NC(=O)c3ccccc3)cc2)s1 [Compound 21a, Ethyl (Z)-5-(((E)-1-(4-benzamidophenyl)ethylidene)hydrazono)-4-(3-chlorophenyl)-4,5-dihydro-1,3,4-thiadiazole-2-carboxylate]

IC50 (MCF-7): 140 ± 10 nM
IC50 (HepG2): 130 ± 10 nM
Compound: CCOC(=O)c1nn(-c2cccc(Cl)c2)/c(=N/N=C(\C)c2ccc(NC(=O)c3ccc(Cl)cc3)cc2)s1 [Compound 21b, Ethyl (Z)-5-(((E)-1-(4-(4-Chlorobenzamido)phenyl)ethylidene)hydrazono)-4-(3-chlorophenyl)-4,5-dihydro-1,3,4-thiadiazole-2-carboxylate]

IC50 (MCF-7): 140 ± 30 nM
IC50 (HepG2): 130 ± 30 nM
Compound: CNC(=O)c1cc(Oc2ccc(NC(=O)Nc3ccc(Cl)c(C(F)(F)F)c3)cc2)ccn1 [Sorafenib, reference compound]
